Here are results for 15 compounds from PubChem BioAssay AID540266 (Southern Research Specialized Biocontainment Screening …, 2011).

Where “and” joins values, the source holds several entries; their conditions need not be identical. Equal values may be shown once. Calls of active or inactive are those of the source.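 Rule for the calls: active = any dose giving under 70% viability, per first replicate; inactive = the rest.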

One assay deals with HEp-2 cell viability, luminescence (CellTiter-Glo). The assay is described as follows: HEp-2 cell cytotoxicity, dose response, cytotoxicity control for RSV inhibitor project, CellTiter-Glo luminescence, synthesized compounds, set 11 (AID 540266).
Details: not given
The method, boiled down: (§1)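 material = HEp-2 human cell line, uninfected (no virus added) | replication = triplicate wells | evaluation = % viability versus median cell controls, CC50 via 0–100-bounded 4-parameter fit | dosing = 8 doses, 1:2 steps, 0.5% DMSO | buffer or medium = DMEM/F12 with FBS | technique = CellTiter-Glo luminescence | incubation = compound exposure of cells for 6 days at 37 °C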
In general terms: In ATP-based viability assays light output follows the ATP content of the culture.
As for `Cc1ccc(Cn2c(=O)n(Cc3ccc(C(=O)NCCCN(C)C)cc3)c(=O)c3ccccc32)cc1`, the 50% cytotoxic concentration (CC50) was 15.1 µM. The same measure, in the same setting: to `Cc1ccc(Cn2c(=O)n(Cc3ccc(C(=O)NC(C)(C)C)cc3)c(=O)c3ccccc32)cc1` belongs 12.1 µM; to `Cc1ccc(C)c(NC(=O)[C@@H]2CCCN2S(=O)(=O)c2cccc3cccnc23)c1`, 34.7 µM and 32.9 µM; to `COCCCNC(=O)c1ccc(Cn2c(=O)c3ccccc3n(Cc3ccc(OC)cc3)c2=O)cc1`, 149 µM. `COCCCNC(=O)c1ccc(Cn2c(=O)c3ccccc3n(Cc3ccc(C)c(C(F)(F)F)c3)c2=O)cc1`: the CC50 was 71.3 µM.

For the compound `COCCCNC(=O)c1ccc(Cn2c(=O)c3ccccc3n(Cc3ccccc3Br)c2=O)cc1`, the CC50 is 7.99 µM. Still for that read-out and setting: the same measure for `Cc1ccc(Cn2c(=O)n(Cc3ccc(C(=O)NCCCOC(C)C)cc3)c(=O)c3ccccc32)cc1`: 19.1 µM. Turning to `COCCCNC(=O)c1ccc(Cn2c(=O)c3ccccc3n(Cc3ccc(F)cc3)c2=O)cc1`, the CC50 is 7.09 µM. Still for that read-out and setting: the same measure for `COCCCNC(=O)c1ccc(Cn2c(=O)c3ccccc3n(Cc3ccccc3F)c2=O)cc1`: 7.1 µM.

With `COCCCNC(=O)c1ccc(Cn2c(=O)c3ccccc3n(Cc3ccc(Br)cc3)c2=O)cc1`, the CC50 is 138 µM. On the same count and under the same terms, to `COCCCNC(=O)c1ccc(Cn2c(=O)c3ccccc3n(Cc3ccc([N+](=O)[O-])cc3)c2=O)cc1` belongs 113 µM; to `COCCCNC(=O)c1ccc(Cn2c(=O)c3ccccc3n(Cc3cccc(Br)c3)c2=O)cc1`, 3.32 µM. Same read-out and setting: to `CCOCCCNC(=O)c1ccc(Cn2c(=O)c3ccccc3n(Cc3ccc(C)cc3)c2=O)cc1` belongs 8.5 µM. As for `COCCCNC(=O)c1ccc(Cn2c(=O)c3ccccc3n(Cc3ccc(C(F)(F)F)cc3)c2=O)cc1`, the 50% cytotoxic concentration (CC50) is 79.2 µM.

Tested on in another assay: not listed separately
The description is as above. The note with it: HEp-2 cell viability, luminescence (CellTiter-Glo); at 200 µM (top of the series). The method, boiled down:
as §1
On to `Cc1ccc(Cn2c(=O)n(Cc3ccc(C(=O)Nc4ccncc4)cc3)c(=O)c3ccccc32)cc1`, for which the viability is 84% (inactive).

As a reminder, the CC50 is the concentration at which the toxic effect on the cells reaches its halfway point. The viability is the share of living cells, or the viability signal relative to a control.
